Hits are enriched below; roughly 2.2% of the tested compounds scored in any of these assays.
ERp5 inh: inhibitors of human ERp5 | ERp5 insulin aggregation, absorbance 650 nm, 90 min | inhibition, % at 9.99 µM | actives 0.05% (n = 350,000) | AID 651711;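 active = mean replicate inhibition above about 25%, with every replicate also reaching it, limit read from the data, passing the limit was not always enough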
Target sequence (Q15084 whole entry, looked up): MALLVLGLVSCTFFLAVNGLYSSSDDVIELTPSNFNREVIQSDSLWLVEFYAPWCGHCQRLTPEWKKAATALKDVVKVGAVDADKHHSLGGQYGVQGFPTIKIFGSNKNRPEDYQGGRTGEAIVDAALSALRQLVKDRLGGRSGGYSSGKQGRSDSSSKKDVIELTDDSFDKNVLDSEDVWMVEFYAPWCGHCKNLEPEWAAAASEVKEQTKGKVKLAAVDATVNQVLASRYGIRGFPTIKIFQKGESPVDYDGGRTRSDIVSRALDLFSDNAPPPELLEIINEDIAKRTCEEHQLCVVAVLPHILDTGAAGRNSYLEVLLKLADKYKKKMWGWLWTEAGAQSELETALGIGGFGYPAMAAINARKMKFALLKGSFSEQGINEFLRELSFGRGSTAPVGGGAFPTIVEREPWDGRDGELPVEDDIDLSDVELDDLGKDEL
HIV Env fusion: blocks HIV Env-driven cell-cell fusion. inhibition, % at 12.3 µM. actives 1.1% (n = 360,000). HeLa-JRFL Env/CEM21 cell fusion, luciferase;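 active = mean replicate inhibition score of at least 50 and every replicate individually at or above 50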;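 note: 0% = plate neutral controls and 100% = maraviroc near 300 nM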
Ecoli rRNA inh: inhibits bacterial ribosomal RNA function over humanized ribosomes | actives 1.6% (n = 350,000) | GFP signal change (wild-type ribosome), % (concentration not given with the values) | E. coli WT GFP vs humanized-ribosome RFP mutants, fluorescence, 24 h; hits give low values; DMSO median 0, no signal -100;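 active = significant combined selectivity score with lowered wild-type GFP, culture density cut under 30%, mutant RFP and density less affected; inactive = any of these conditions unmet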
PDI inh: inhibitors of human protein disulfide isomerase. PDI insulin aggregation turbidity, A650, 90 min. actives 0.052% (n = 350,000). inhibition, % at 10 µM;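 active = mean inhibition across replicates of 30% or more, whatever share of single replicates reach that level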
PvdQ acylase: blocks Pseudomonas aeruginosa PvdQ acylase activity. purified PvdQ acylase, fluorescence plate reader. inhibition, % at 10 µM. actives 0.063% (n = 340,000); in the data active = inhibition above about 30%, passing the limit was not always enough;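 note: 0% = vehicle neutral wells and 100% = reference inhibitor wells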
FN deposition inh: fibronectin deposition inhibition; inhibition, % at 12.6 µM; AH1F fibroblasts, Alexa488-fibronectin deposition fluorescence, overnight; actives 0.086% (n = 350,000);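 active = mean inhibition across replicates of 30% or more, regardless of how many single replicates reach that level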;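 note: positive control wells lacked labelled fibronectin entirely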
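Material: AH1F fibroblasts assembling fluorescent fibronectin matrix; amount: 10000 AH1F cells/well; medium: DMEM, 2% serum; reagent: Alexa488-fibronectin, 24 nM final in well; dosing: single compound dose, delivered by pin transfer; incubation: 1 h adhesion, overnight exposure; detection: fluorescence after three HBSS washes, excitation 485 nm, emission 525 nm; measure: fibronectin deposition inhibition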
The depositor's hits bear a star; . = not tested or not shown; ! = not active in a repeat; [ ] = remark or other dose.

SMILES	ERp5 inh	HIV Env fusion	Ecoli rRNA inh	PDI inh	PvdQ acylase	FN deposition inh
COC(=O)c1nn(-c2ccccc2)c(=O)cc1Oc1ccc(Cl)cc1	.	122*	.	-7	4	-16
CC(NC(=O)Nc1nccs1)(C(F)(F)F)C(F)(F)F	.	.	.	0	-9	.
Cc1ccc(N=Nc2cc(C)ccc2N)cc1	5	-170	-53*	1	4	3
CO[C@@H]1CN(C)C(=O)c2cc(NC(=O)C3CC3)ccc2OC[C@H](C)N(C(=O)c2cnccn2)C[C@H]1C	-2	.	2	.	.	6
N/C(Cc1ccc(Cl)cc1Cl)=N\OC(=O)c1ccc(Br)o1	-3	-5	-22*	0	-11	-35
O=C(Nc1ccc([N+](=O)[O-])cc1)NN1CCCCCC1	-5	0	-1.6*	-9	6	.
C[C@H]1CN([C@@H](C)CO)C(=O)Cc2cc(NS(=O)(=O)c3ccccc3)ccc2O[C@H]1CN(C)C(=O)NC1CCCCC1	3	.	5	.	.	.
O=C(NNc1ccc([N+](=O)[O-])cn1)Nc1ccc(N=Nc2ccccc2)cc1	0	-19	-4.1*	-13	-6	-13
CCCOc1ccc(C2C(=O)N(C3CCCCC3)CC(=O)N2C2CC2)cc1OC (configuration not stated)	.	.	.	-2	-7	.
Nc1ccc(Oc2cc(N)cc(Oc3ccccc3)c2)cc1	4	-55	-21*	-17	22	4
CC(C)(C)c1cc(/C=N/O)cc(C(C)(C)C)c1O	0	11	-52	4	-9	11
CCCCN1C(=O)C(O)(c2ccccc2)c2cc(Br)ccc21 (configuration not stated)	2	85*	-10	-4	-1	10
COc1ccc2c3c([nH]c2c1)[C@@H](CO)N(C(=O)Nc1c(C)noc1C)CC31CCN(CC2CCCCC2)CC1	.	.	-1	.	.	.
CN1CCN(CC(=O)Nc2sc3c(c2C(=O)Nc2ccccc2)CCCC3)CC1	-1	9	3	1	-7	.
COc1ccc(CN(C)C[C@H]2Oc3ccc(NS(=O)(=O)c4ccc(F)cc4)cc3CC(=O)N([C@@H](C)CO)C[C@@H]2C)cc1	0	.	-3	.	.	-10
Cc1ccccc1S(=O)(=O)N1C[C@H](O)COC[C@H]2O[C@@H](CC(=O)NCc3ccccc3Cl)CC[C@@H]21	2	57*[16.7 µM]	4	.	.	-2
Cn1nc(C(F)(F)F)c(-c2ccc(F)cc2)c1NC(=O)Nc1ccc(F)cc1	2	11	-30*	-5	-24	2
CCOc1cccc2sc(NC(=O)CCS(=O)(=O)c3ccccc3)nc12	4	-17	-1	0	7	.
C[C@@H]1CN([C@@H](C)CO)S(=O)(=O)c2ccc(C#CC3(O)CCCC3)cc2O[C@H]1CN(C)C(=O)Nc1ccccc1	3	-102[16.7 µM]	-4	.	.	10
CCN(CC)S(=O)(=O)c1ccc(OC)c(NC(=O)c2cc([N+](=O)[O-])ccc2N2CCOCC2)c1	1	67*	-1	-4	.	-7
CN(C)CC#Cc1ccc([C@H]2[C@H](CO)N3C(=O)CN(C(=O)Cc4ccccc4)C[C@@H]23)cc1	0	.	1	.	.	.
COc1ccccc1S(=O)(=O)Nc1cc(S(=O)(=O)N2CCCCC2)ccc1N1CCOCC1	-2	1	-28*	-6	7	6
C[C@@H]1CN([C@@H](C)CO)C(=O)c2cc(NS(=O)(=O)c3ccc(F)cc3)ccc2O[C@@H](C)CCCCO[C@H]1CN(C)C(=O)C1CCCCC1	-2	-179[16.7 µM]	-1	.	.	-2
Cc1ccc(C(=O)c2cnc3ccccc3c2-c2ccccc2)cc1	.	83*	.	4	-4	.
C[C@@H]1CN([C@@H](C)CO)C(=O)c2cccc(NS(=O)(=O)c3ccc(F)cc3)c2O[C@H]1CN(C)S(=O)(=O)c1ccccc1	46*	-1[16.7 µM]	-1	.	.	.
CC(C)C#Cc1ccc2c(c1)O[C@@H](CN(C)C(=O)C1CC1)[C@@H](C)CN([C@@H](C)CO)S2(=O)=O	61*	1[16.7 µM]	4	.	.	.
COc1ccc(CC2(CO)CCN(Cc3ccc4nsnc4c3)CC2)cc1	3	-7	-3	-5	-4	7

Screens as filed in PubChem BioAssay.
